Source: PubChem
The list is not random: actives were taken first. Their share in the collection is about 3%.
SENP6 inh – SENP6 protease inhibitors, primary screen, biochemical, luminescence, uHTS; Sentrin-specific protease 6 (Homo sapiens), Q9GZR1; Recombinant SENP6 catalytic domain, aminoluciferin luminescence; inhibition, % at 10 µM; actives 1.8% (n = 330,000); AID 2599, 2010;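 active = inhibition above about 50% at the single tested dose, limit read from the data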;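 also: plate controls were DMSO wells with enzyme for no effect and DMSO wells lacking enzyme for full effect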
UBC13 inh – UBC13 polyubiquitin chain formation inhibitors, primary screen, biochemical, TR-FRET, uHTS | AID 485273, 2010 | inhibition, % at 20 µM | Ubiquitin-conjugating enzyme E2 N (Homo sapiens), P61088 | actives 0.47% (n = 330,000); in the data active = inhibition above about 45%, passing the limit was not always enough
SENP8 block-1 – human SENP8 protease inhibitors, primary screen, biochemical, fluorescence, Nedd8 protein substrate, uHTS; Sentrin-specific protease 8 (Homo sapiens), Q96LD8; recombinant SENP8; inhibition, % at 20 µM; actives 0.64% (n = 360,000); AID 602440, 2012; in the data active = inhibition mostly above about 40%, no sharp cut-off; inactive = mostly below about 27%
Apaf-1 inh – inhibitors of human Apaf-1 apoptosome, primary screen, biochemical, DEVD-Rh110 fluorescence, uHTS | reconstituted apoptosome caspase-3 activity | inhibition, % at 20 µM | actives 0.71% (n = 330,000) | AID 489030, 2010; active = inhibition of at least 40% at 20 µM;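 also: plate controls were DMSO wells for no effect and DEVD-CHO caspase inhibitor wells for full effect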
Target sequence (O14727 whole entry, looked up): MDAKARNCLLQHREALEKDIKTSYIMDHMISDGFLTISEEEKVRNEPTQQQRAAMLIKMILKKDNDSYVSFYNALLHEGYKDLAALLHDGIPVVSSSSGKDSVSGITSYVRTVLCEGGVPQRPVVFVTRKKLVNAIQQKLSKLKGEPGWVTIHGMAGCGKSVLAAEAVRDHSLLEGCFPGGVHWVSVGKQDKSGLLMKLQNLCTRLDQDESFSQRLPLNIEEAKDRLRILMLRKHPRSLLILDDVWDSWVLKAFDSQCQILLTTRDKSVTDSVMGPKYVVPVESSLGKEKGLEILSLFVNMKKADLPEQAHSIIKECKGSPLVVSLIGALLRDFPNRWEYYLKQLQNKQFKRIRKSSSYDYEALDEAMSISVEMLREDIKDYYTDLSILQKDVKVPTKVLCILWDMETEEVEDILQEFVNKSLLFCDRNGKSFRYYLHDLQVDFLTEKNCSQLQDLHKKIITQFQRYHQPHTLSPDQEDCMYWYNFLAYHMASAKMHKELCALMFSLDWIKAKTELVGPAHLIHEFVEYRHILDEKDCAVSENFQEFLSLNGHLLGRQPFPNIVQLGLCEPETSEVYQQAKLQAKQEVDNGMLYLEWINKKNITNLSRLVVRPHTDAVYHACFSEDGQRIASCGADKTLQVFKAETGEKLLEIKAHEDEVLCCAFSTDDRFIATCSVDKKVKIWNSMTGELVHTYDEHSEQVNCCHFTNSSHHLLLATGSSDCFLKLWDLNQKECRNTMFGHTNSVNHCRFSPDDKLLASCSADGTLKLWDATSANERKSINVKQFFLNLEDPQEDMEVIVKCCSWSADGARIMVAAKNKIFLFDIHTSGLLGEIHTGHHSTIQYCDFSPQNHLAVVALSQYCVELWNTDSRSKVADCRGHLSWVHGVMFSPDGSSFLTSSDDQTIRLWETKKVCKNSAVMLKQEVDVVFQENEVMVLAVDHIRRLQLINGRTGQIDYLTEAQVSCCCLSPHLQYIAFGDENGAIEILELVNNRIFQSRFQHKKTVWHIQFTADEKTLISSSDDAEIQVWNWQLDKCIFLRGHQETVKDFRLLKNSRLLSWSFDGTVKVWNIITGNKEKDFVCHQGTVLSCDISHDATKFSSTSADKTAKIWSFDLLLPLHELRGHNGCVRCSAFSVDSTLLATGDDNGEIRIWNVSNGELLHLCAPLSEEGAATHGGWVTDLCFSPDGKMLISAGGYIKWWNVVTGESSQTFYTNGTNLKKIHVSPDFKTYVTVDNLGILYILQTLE
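Assay system: Apoptosome proteins | Medium: pH 7.5 Hepes buffer with CHAPS, BSA, DTT | Also added: Cytochrome c and DEVD-Rh110 substrate | Times: 30 min plus 50 min, RT | Detection: Rhodamine 110 fluorescence at Ex 480/Em 540 nm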
SENP7 inh – SENP7 protease inhibitors, primary screen, biochemical, luminescence, uHTS; recombinant SENP7, Z-RLRGG-aminoluciferin luminescence, 40 min; AID 434973, 2010; inhibition, % at 5 µM; Sentrin-specific protease 7 (Homo sapiens), Q9BQF6; actives 1.5% (n = 330,000);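 active = inhibition above about 50% at the single test dose, limit read from the data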;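 also: plate controls were DMSO with enzyme for no effect and no enzyme buffer wells for full effect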
SENP8 block-2 – SENP8 protease inhibitors, primary screen, biochemical, luminescence. Sentrin-specific protease 8 (Homo sapiens), Q96LD8. inhibition, % at 10 µM. purified SENP8, Z-RLRGG-aminoluciferin cleavage. AID 2540, 2010. actives 1.2% (n = 330,000); in the data active = inhibition above about 50%
SENP8 conf – SENP8 protease inhibitors, retest, confirmation, biochemical, luminescence, single concentration; Recombinant SENP8, Z-RLRGG-aminoluciferin luminescence, 60 min; inhibition, % at 12.5 µM; AID 488912, 2010; actives 40% (n = 6,200); shares compounds with SENP7 inh;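 active = mean inhibition across replicates above about 50%, limit read from the data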
SENP6 confirm – SENP6 protease inhibitors, confirmation, biochemical, luminescence, single concentration. shares compounds with SENP7 inh. recombinant SENP6, Z-RLRGG-aminoluciferin luminescence. inhibition, % at 12.5 µM. actives 58% (n = 6,200). AID 488915, 2010
SENP7 conf – SENP7 protease inhibitors, retest, confirmation, biochemical, luminescence, single concentration. shares compounds with SENP7 inh. recombinant SENP7, Z-RLRGG-aminoluciferin luminescence, 40 min. inhibition, % at 12.5 µM. actives 69% (n = 6,200)
Casp3 SENP sel – caspase-3 protease inhibitors, confirmation, selectivity assay for SENP inhibitor project, biochemical, single concentration; inhibition, % at 12.5 µM; purified caspase-3, Z-DEVD-aminoluciferin luminescence, 60 min; actives 60% (n = 6,200); AID 488918, 2010; shares compounds with SENP7 inh;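 active = mean inhibition above about 50%, limit read from the data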;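 also: plate controls were enzyme with DMSO for no effect and wells without caspase-3 for full effect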
Luc interf – luminescence interference (SENP counter-screen); shares compounds with SENP7 inh; Pre-incubated SENP8/Z-RLRGG-aminoluciferin, luciferase luminescence interference; inhibition, % at 12.5 µM; actives 39% (n = 6,200); AID 488919;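 active = mean inhibition above about 50% when retested at one dose, limit read from the data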;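 also: plate controls were DMSO wells with completed reaction for no effect and substrate without enzyme for full effect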
* = called active by the depositor; / = no result given.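 The calls were made as follows, unless noted: active = mean inhibition above about 50% in the one-dose retest (limit read from the data); inactive = the rest.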

SMILES | SENP6 inh | UBC13 inh | SENP8 block-1 | Apaf-1 inh | SENP7 inh | SENP8 block-2 | SENP8 conf | SENP6 confirm | SENP7 conf | Casp3 SENP sel | Luc interf
CCOC(=O)c1ccc(NCc2nc3ccccc3[nH]2)cc1 | 93.1* | 0.3 | -46.2 | -8.8 | 58.1* | 85.3* | 67.1* | 61.4* | 82.9* | 68.5* | 71.3*
OC(c1cccc(Cl)c1)c1nc(/C=C/c2ccc(C(F)(F)F)cc2)cs1 (stereo not given) | / | / | -58.9 | / | / | / | / | / | / | / | /
CCOc1ccc(-c2nnc(-c3cccs3)o2)cc1OCC | -32.7 | 1.2 | -300.8 | 15.4 | -12.5 | -7.1 | / | / | / | / | /
O=C1C[C@@H]2C(=O)N(c3ccccc3)C(=O)[C@@H]2[C@@H]2CN(S(=O)(=O)c3ccccc3)[C@@H](c3ccccc3)[C@H]12 | / | / | 10.3 | / | / | / | / | / | / | / | /
O=C(Nc1nc2ccccc2[nH]1)c1cccs1 | 17.0 | -4.3 | -19.1 | 2.2 | 69.4* | 44.5 | 42.7 | 72.6* | 88.8* | 87.5* | 10.1
COc1cccc(-c2nc(-c3ccccn3)no2)c1 | 97.3* | -0.9 | / | 4.5 | 97.0* | 91.8* | 94.7* | 97.5* | 102.7* | 98.5* | 96.5*
O=C(Nc1nnc(C(F)(F)F)s1)C1COc2ccccc2O1 (stereo not given) | 82.7* | -2.8 | 14.7 | -3.2 | 64.3* | 67.4* | 80.8* | 80.2* | 95.4* | 91.0* | 84.8*
Cc1cnc(NC(=O)COc2ccccc2Cl)s1 | 89.8* | 15.8 | 12.7 | -8.7 | 92.1* | 77.3* | 65.9* | 90.6* | 98.8* | 89.9* | 30.0
N#Cc1ccsc1NC(=O)COc1ccc(-c2nnco2)cc1 | 86.9* | 2.6 | -37.4 | -4.1 | 70.7* | 70.1* | -22.7 | 65.7* | 92.6* | 86.9* | 21.9
CC(C)C[C@H]1CN(CCCC[C@H]2CNC(=O)C(=O)N2CCc2ccc(O)cc2)C(=O)C(=O)N1CCC1CCCCC1 | / | / | 18.5 | / | / | / | / | / | / | / | /
c1ccc(-c2nc(-c3ccc(-c4ccon4)s3)no2)cc1 | 55.0* | 12.6 | -69.5 | -8.5 | 80.0* | 39.7 | 25.1 | 25.8 | 20.2 | 18.8 | 18.2
C=C[C@H]1CN2CC[C@H]1C[C@H]2[C@H](O)c1ccnc2ccc(OC)cc12 | -0.7 | 7.3 | -107.7 | 17.4 | -1.1 | -8.8 | / | / | / | / | /
CC1(C)Oc2ccc(NC(=O)C3COc4ccccc4O3)cc2O1 (stereo not given) | 66.2* | -5.3 | 30.2 | 6.9 | 48.1 | 27.3 | 72.3* | 72.0* | 92.6* | 70.6* | 77.3*
N/C(=N\O)c1cn(Cc2ccccc2Cl)c2ccccc12 | -30.5 | 5.7 | 18.1 | 1.3 | 2.8 | -1.8 | / | / | / | / | /
Cc1cc2ccccn2c1C(=O)c1ccc(Cl)cc1 | 9.1 | 16.4 | 14.6 | -3.0 | 3.6 | -0.2 | / | / | / | / | /
COc1ccccc1C(=O)Nc1ccc2c(c1)CCCN2C(=O)c1ccccc1 | 89.8* | 0.6 | 17.2 | 18.3 | 84.3* | 83.6* | 84.8* | 82.4* | 94.6* | 85.4* | 76.0*
